Test [1] relates to L1210. Put plainly: Antitumor activity against L1210 lymphoid leukemia and treated mean survival time per control mean survival time was determined at 300 mg/kg. Format: functional, Mus musculus. The gist of the method:
(§1)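 Mice bearing L1210 lymphoid leukaemia, tested by NCI contractors. Compound given as a single injection 1 day after tumour cell inoculation. T/C% = (treated/control) × 100.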

The test system of a further test is Mus musculus. The test can be described thus: Antitumor activity against CD8F1 mammary tumor and treated mean survival time per control mean survival time was determined at 300 mg/kg. Format: functional. In a few lines: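 Mice bearing CD8F1 mammary tumour, tested by NCI contractors. Compound given as a single injection starting 20 days after tumour cell inoculation. T/C% = (treated/control) × 100.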

In a further test the test system is P388. Put plainly: Antitumor activity against P388 Lymphocytic leukemia and treated mean survival time per control mean survival time was determined at 200 mg/kg. It is filed as functional, Mus musculus. In a few lines:
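Mice bearing P388 lymphocytic leukaemia, tested by NCI contractors. Compound given as five consecutive injections beginning 1 day after tumour cell inoculation. T/C% = (treated/control) × 100.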

In test [2] the test system is L1210. Put plainly: Antitumor activity against L1210 lymphoid leukemia and treated mean survival time per control mean survival time was determined at 500 mg/kg. It is filed as functional, Mus musculus. In a few lines: as §1
Test [3] can be described thus: Antitumor activity against Lewis lung carcinomia and treated mean survival time per control mean survival time was determined at 400 mg/kg. It is filed as functional, Mus musculus. In a few lines:
(§2)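 Mice bearing Lewis lung carcinoma, tested by NCI contractors. Compound given as nine consecutive injections beginning 1 day after tumour cell inoculation. T/C% = (treated/control) × 100.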

The nature of test [4]: Antitumor activity against Lewis lung carcinomia and treated mean survival time per control mean survival time was determined at 50 mg/kg. Format: functional, Mus musculus. In a few lines: as §2

Several values for one entry are separate records, joined by “and”; a condition that tells them apart may be missing. Equal entries are not always repeated.

By T/C is commonly meant the result in the treated group divided by that in the control group, in per cent. Regarding `CC/C(=C(/CC)c1ccc(OP(N)(=O)N(CCCl)CCCl)cc1)c1ccc(OP(N)(=O)N(CCCl)CCCl)cc1` (centres undefined), the T/C in the test with L1210 [1] is 113%; in the test with Mus musculus it was 39%; with P388 (200 mg/kg) it was 100% and 104%.

As to `CC(C)N1C[C@@H](COc2cccc3ccccc23)O[P@@]1(=O)N(CCCl)CCCl` (racemic), the T/C in the test with L1210 [2] (500 mg/kg) was 130% and 110% and 90%.

As to `CC(C)N1C[C@H](COc2cccc3ccccc23)O[P@@]1(=O)N(CCCl)CCCl` (racemic), the T/C in test [3] came to 90%; in test [4], 95%.

Molecule `NP(=O)(Oc1c2occc2cc2ccc(=O)oc12)N(CCCl)CCCl` (centres undefined) gave a T/C in the test with P388 of 114%.

In the test with L1210 [2], `CC/C(=C(/CC)c1ccc(OP(=O)(Cl)N(CCCl)CCCl)cc1)c1ccc(OP(=O)(Cl)N(CCCl)CCCl)cc1` (centres undefined) yielded a T/C of 100%.

In turn, `NP(=O)(Oc1cccc2c(OP(N)(=O)N(CCCl)CCCl)cccc12)N(CCCl)CCCl` (centres undefined) yielded a T/C in the test with L1210 [2] of 95%.

The values above are taken from ChEMBL document CHEMBL1122593, “Phosphorus-nitrogen compounds. 24. Phosphoramide mustard carrier derivatives” (1984).
